The source of these data is the array DNA melting data of Ke et al. (doi:10.1101/2024.01.08.574731).

The nature of data set [1]: melting temperature; fluorescence melt of hairpins on a sequencing array, two-state fit, raised by 9.35 °C to match UV melts. The conditions noted are these: sodium 0.088 M. An outline of the steps:
(§1)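 Cy3 signals were normalised both to pre-quench Cy3 and to control constructs. They came from library hairpins carrying annealed Cy3 and quencher oligos on a sequenced MiSeq flow cell, imaged in 50 mM Na-HEPES pH 8.0, 25 mM NaCl, in 2.5 °C steps up to 60 °C. Bootstrapped two-state fits gave melting temperature and folding enthalpy, and four replicates were combined by inverse variance. Fitted temperatures were then raised by 9.35 °C to match UV melts.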

The nature of data set [2]: folding enthalpy; higher = less favourable; fluorescence melt of hairpins on a sequencing array, two-state fit. The following applies: sodium 0.088 M. An outline of the steps: as §1

Consider GATACACGAAAGTGAATC (((.(((....))).))), for which, in data set [1], the Tm is 45.2 °C. Besides, the folding enthalpy in data set [2] is -22.1 kcal/mol.

Take GATACACGAAAGTGGATC (((.(((....))).))): the Tm in data set [1] turned out to be 56.6 °C. Besides, the folding enthalpy in data set [2] is -37.4 kcal/mol.

GATACAGGAAACCGTATC (((((.(....).))))): in data set [1], the Tm was 36.5 °C. Also, the folding enthalpy in data set [2] is -29.6 kcal/mol.

Take GATACCCGAAAGGGAATC (((.(((....))).))): the Tm in data set [1] worked out at 48 °C. In addition, the folding enthalpy in data set [2] is -23.9 kcal/mol.

Take GATACCGAAAGGTCTATC ((((((....)))..))): in data set [1], the Tm was found to be 19.6 °C. The folding enthalpy in data set [2] is -5.86 kcal/mol.

As to GATACCGAAAGGTGCATC ((((((....)))..))), the Tm in data set [1] was 27.4 °C. The folding enthalpy in data set [2] was -9.69 kcal/mol.

Turning to GATACCGAAAGGTTATC ((((((....))).))), the Tm in data set [1] turned out to be 37.6 °C. For the same sequence, in data set [2], the folding enthalpy was -17.7 kcal/mol.

On to GATACCGGAAACGATATC ((((.((....)).)))), for which the Tm in data set [1] came out at 34.8 °C. Also, the folding enthalpy in data set [2] was -25.8 kcal/mol.

For the sequence GATACGGGAAACCATATC ((((.((....)).)))), the Tm in data set [1] worked out at 28.2 °C. The folding enthalpy in data set [2] was -19.3 kcal/mol.

As for GATACGGGAAACCGTATC (((((((....))))))), in data set [1], the Tm is 59.4 °C. The folding enthalpy in data set [2] is -35.8 kcal/mol.

For the sequence GATAGAGCGAAAGCTATC (((..(((....)))))), the Tm in data set [1] worked out at 32.3 °C. For the same sequence, in data set [2], the folding enthalpy was -13 kcal/mol.

For the sequence GATAGCCCGAAAGGGATC (((..(((....)))))), the Tm in data set [1] was determined as 32.6 °C. The folding enthalpy in data set [2] is -8.63 kcal/mol.

As to GATAGCCGAAAGGCATC (((.(((....)))))), the Tm in data set [1] worked out at 43.3 °C. The folding enthalpy in data set [2] is -12.2 kcal/mol.

For GATAGCCGAAAGGCCATC (((.(((....))).))), the Tm in data set [1] is 39.6 °C. For the same sequence, the folding enthalpy in data set [2] was -13.8 kcal/mol.

In the case of GATAGCGAAAGCTTATC ((((((....))).))), the Tm in data set [1] amounted to 39 °C. Besides, the folding enthalpy in data set [2] was -13.7 kcal/mol.

With GATAGCGCGAAAGCGATC (((..(((....)))))), the Tm in data set [1] worked out at 32.2 °C. Also, in data set [2], the folding enthalpy is -9.46 kcal/mol.

GATAGTGGAAACACTACC (.(((((....))))).): in data set [1], the Tm worked out at 33.1 °C. Also, the folding enthalpy in data set [2] was -12.4 kcal/mol.

GATAGTGGAAACACTGTC ((.((((....)))).)): the Tm in data set [1] was 43.4 °C. For the same sequence, in data set [2], the folding enthalpy was -29.7 kcal/mol.

Regarding GATATACGAAAGTAATC (((.(((....)))))), the Tm in data set [1] was found to be 23.8 °C. Besides, the folding enthalpy in data set [2] is -9.45 kcal/mol.

GATATCCCGAAAGGGATC (((..(((....)))))): the Tm in data set [1] amounted to 32.5 °C. Also, the folding enthalpy in data set [2] is -8.05 kcal/mol.

Take GATATCGGAAACGATATC (((((((....))))))): in data set [1], the Tm is 56.7 °C. In addition, in data set [2], the folding enthalpy was -42.4 kcal/mol.

Turning to GATATGACGAAAGTCATC (((..(((....)))))), the Tm in data set [1] is 33.3 °C. For the same sequence, in data set [2], the folding enthalpy was -10.7 kcal/mol.

In the case of GATATTCCGAAAGGAATC (((..(((....)))))), the Tm in data set [1] stood at 32.7 °C. Further, the folding enthalpy in data set [2] is -11.4 kcal/mol.

Regarding GATATTGGAAACAATGTC ((.((((....)))).)), the Tm in data set [1] is 36.3 °C. For the same sequence, the folding enthalpy in data set [2] was -30.9 kcal/mol.

GATCAAAACCTTGATC ((((((....)))))): the Tm in data set [1] turned out to be 44.4 °C. In data set [2], the folding enthalpy is -32.5 kcal/mol.

For GATCAAAACGTTGATC ((((((....)))))), the Tm in data set [1] was 39.8 °C. For the same sequence, in data set [2], the folding enthalpy is -28.1 kcal/mol.

As to GATCAAAACTTGATC ((((((...)))))), the Tm in data set [1] stood at 41.7 °C. Further, the folding enthalpy in data set [2] is -27.6 kcal/mol.

As for GATCAAAATGTTGATC ((((((....)))))), the Tm in data set [1] is 38.4 °C. For the same sequence, in data set [2], the folding enthalpy was -28.1 kcal/mol.

In the case of GATCAAAATTTGATC ((((((...)))))), in data set [1], the Tm came to 39.3 °C. Moreover, the folding enthalpy in data set [2] was -26.4 kcal/mol.

For GATCAAACACTTGATC ((((((....)))))), in data set [1], the Tm amounted to 37.9 °C. In addition, the folding enthalpy in data set [2] was -28.7 kcal/mol.

For GATCAAACATTTGATC ((((((....)))))), in data set [1], the Tm turned out to be 42.4 °C. In addition, the folding enthalpy in data set [2] is -30.2 kcal/mol.

Consider GATCAAACCTTTGATC ((((((....)))))), for which the Tm in data set [1] is 46 °C. In addition, the folding enthalpy in data set [2] is -30.1 kcal/mol.

For the sequence GATCAAAGTCTTGATC ((((((....)))))), the Tm in data set [1] was determined as 41.7 °C. Besides, the folding enthalpy in data set [2] is -31.1 kcal/mol.

As for GATCAAAGTTTTGATC ((((((....)))))), the Tm in data set [1] was found to be 46.1 °C. For the same sequence, in data set [2], the folding enthalpy is -29.2 kcal/mol.

GATCAAATCTTGATC ((((((...)))))): the Tm in data set [1] came to 42 °C. Further, the folding enthalpy in data set [2] is -27.8 kcal/mol.

For the sequence GATCAAATGCTTGATC ((((((....)))))), the Tm in data set [1] stood at 41.5 °C. Moreover, in data set [2], the folding enthalpy is -29.6 kcal/mol.

For GATCAACAACTTGATC ((((((....)))))), in data set [1], the Tm was 38.4 °C. For the same sequence, in data set [2], the folding enthalpy was -35.1 kcal/mol.
